Data: ChEMBL document CHEMBL3797154, “Design and Synthesis of 1-((1,5-Bis(4-chlorophenyl)-2-methyl-1H-pyrrol-3-yl)methyl)-4-methylpiperazine (BM212) and N-Adamantan-2-yl-N'-((E)-3,7-dimethylocta-2,6-dienyl)ethane-1,2-diamine (SQ109) Pyrrole Hybrid Derivatives: Discovery of Potent Antitubercular Agents Effective against …” (J Med Chem, 2016)
Converted amounts (≈) assume the structure as drawn. The source made the active and inactive calls. The rule behind the calls is not given here.

Key:
[1] = system: Mycobacterium tuberculosis; experiment: Antimycobacterial activity against drug-resistant Mycobacterium tuberculosis isolate MDR1 assessed as inhibition of mycobacterial growth incubated for 9 days; format: functional
Outline: (§1)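 MIC by HT-SPOTi on Middlebrook 7H10 agar with 0.05% (v/v) glycerol and 10% (v/v) OADC in 96-well format. Compounds dissolved at 50 mg/mL (stock), two-fold serial dilutions, final 500-0.5 µg/mL. Each well spotted with 2 µL early-to-midlog culture (2x10^3 CFU), incubated at 37 °C until distinct spots in control wells. DMSO-only and isoniazid controls; triplicate.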

[2] = system: Mycobacterium tuberculosis; experiment: Antimycobacterial activity against drug-resistant Mycobacterium tuberculosis isolate MDR2 assessed as inhibition of mycobacterial growth incubated for 9 days; format: functional; outline: as §1
[3] = system: Mycobacterium tuberculosis variant bovis BCG; experiment: Antimycobacterial activity against Mycobacterium bovis BCG Pasteur ATCC 35734 assessed as inhibition of mycobacterial growth incubated for 24 hrs by MABA method; format: functional; conditions: Pasteur ATCC 35734, 24 h
[4] = system: Mycobacterium tuberculosis; experiment: Antimycobacterial activity against drug-resistant Mycobacterium tuberculosis isolate MDR2 assessed as inhibition of mycobacterial growth at 500 ug/ml incubated for 9 days; format: functional, organism-based; outline: as §1
[5] = system: Mycobacterium tuberculosis; experiment: Antimycobacterial activity against drug-resistant Mycobacterium tuberculosis isolate MDR1 assessed as inhibition of mycobacterial growth at 500 ug/ml incubated for 9 days; format: functional, organism-based; outline: as §1

| SMILES | MIC ([1]; isolate MDR1, 216 h) [mg/L] | MIC ([2]; isolate MDR2, 216 h) [mg/L] | MIC [3] [mg/L] | growth inhibition (GI) [4] | MIC [2] | MIC [1] | growth inhibition (GI) [5] |
| --- | --- | --- | --- | --- | --- | --- | --- |
| Cc1ccc(CNCc2cc(C)n(-c3ccc(Cl)cc3)c2C)cc1 | 3.9 (≈ 11.5 µM) | 7.8 (≈ 23 µM) | 4 (≈ 11.8 µM) |  |  |  |  |
| Cc1cc(CNOCc2ccccc2)c(C)n1-c1ccc(F)cc1 | 62 (≈ 191 µM) | > 125 | > 64 |  |  |  |  |
| Cc1c(CN2CCN(C3CC4CCC3C4)CC2)cc(-c2ccc(Cl)cc2)n1-c1ccc(Cl)cc1 (mixture of isomers) |  |  | 64 |  |  |  |  |
| Cc1cc(CNCc2ccc(Cl)cc2)c(C)n1-c1ccc(Cl)cc1 | 31 (≈ 86.3 µM) | > 125 | 8 (≈ 22.3 µM) |  |  |  |  |
| Cc1cc(CN2CCN(c3ccccc3)CC2)c(C)n1-c1ccc(Cl)cc1 | 31 (≈ 81.6 µM) | > 125 | 32 (≈ 84.2 µM) |  |  |  |  |
| Cc1c(CN2CCN(c3ccccc3)CC2)cc(-c2ccc(Cl)cc2)n1-c1ccc(Cl)cc1 | 3.9 (≈ 8.19 µM) | > 125 | 2 (≈ 4.2 µM) |  |  |  |  |
| Cc1cc(CN2CCN(C34CC5CC(CC(C5)C3)C4)CC2)c(C)n1-c1ccc(Cl)cc1 | 125 (≈ 285 µM) | 125 (≈ 285 µM) | 16 (≈ 36.5 µM) |  |  |  |  |
| Cc1cc(CNC2CCCCC2)c(C)n1-c1ccc(Cl)cc1 | 0.5 (≈ 1.58 µM) | 16 (≈ 50.5 µM) | 0.4 (≈ 1.26 µM) |  |  |  |  |
| Cc1c(CN2CCN(C34CC5CC(CC(C5)C3)C4)CC2)cc(-c2ccc(Cl)cc2)n1-c1ccc(Cl)cc1 | 16 (≈ 29.9 µM) | 62 (≈ 116 µM) | 2 (≈ 3.74 µM) |  |  |  |  |
| CC(C)=CCC/C(C)=C/CNCCNC1C2CC3CC(C2)CC1C3 (stereo not given) [SQ109] |  |  | 2 (≈ 6.05 µM) |  |  |  |  |
| Cc1cc(CN2CCN(C3C4CC5CC(C4)CC3C5)CC2)c(C)n1-c1ccc(C(C)C)cc1 (stereo not given) | 62 (≈ 139 µM) | 125 (≈ 280 µM) | 4 (≈ 8.97 µM) |  |  |  |  |
| Cc1c(CN2CCN(C)CC2)cc(-c2ccc(Cl)cc2)n1-c1ccc(Cl)cc1 | 3.9 (≈ 9.41 µM) | 16 (≈ 38.6 µM) | 0.78 (≈ 1.88 µM) |  |  |  |  |
| Cc1c(CNC2CCCCC2)cc(-c2ccc(Cl)cc2)n1-c1ccc(Cl)cc1 |  |  | 4 (≈ 9.68 µM) |  |  |  |  |
| Cc1c(CN2CCN(c3ccccc3)CC2)c(CN2CCN(c3ccccc3)CC2)c(C)n1-c1ccc(Cl)cc1 | 62 (≈ 112 µM) | > 125 | > 64 |  |  |  |  |
| Cc1c(CNCc2ccccc2)cc(-c2ccc(Cl)cc2)n1-c1ccc(Cl)cc1 |  |  | 8 (≈ 19 µM) |  |  |  |  |
| Cc1cc(CNC2C3CC4CC(C3)CC2C4)c(C)n1-c1ccc(Cl)cc1 (stereo not given) | 3.9 (≈ 10.6 µM) | 125 (≈ 339 µM) | 2 (≈ 5.42 µM) |  |  |  |  |
| Cc1cccc(-n2c(C)cc(CN3CCN(C4C5CC6CC(C5)CC4C6)CC3)c2C)c1 (stereo not given) | 31 (≈ 74.2 µM) | 125 (≈ 299 µM) | 62 (≈ 148 µM) |  |  |  |  |
| Cc1cc(CN2CCN(C3C4CC5CC(C4)CC3C5)CC2)c(C)n1-c1ccc(Cl)cc1 (stereo not given) | 7.8 (≈ 17.8 µM) | 16 (≈ 36.5 µM) | 3.3 (≈ 7.53 µM) |  |  |  |  |
| Cc1cc(CNCc2ccccc2)c(C)n1-c1ccc(F)cc1 | 7.8 (≈ 25.3 µM) | 62 (≈ 201 µM) | 13 (≈ 42.2 µM) |  |  |  |  |
| Cc1cc(CN2CCN(C3CCCCC3)CC2)c(C)n1-c1ccc(Cl)cc1 | 7.8 (≈ 20.2 µM) | 62 (≈ 161 µM) | 21 (≈ 54.4 µM) |  |  |  |  |
| Cc1cc(CNCCc2ccccc2)c(C)n1-c1ccc(Cl)cc1 | 1.9 (≈ 5.61 µM) | 7.8 (≈ 23 µM) | 16 (≈ 47.2 µM) |  |  |  |  |
| Cc1c(CN2CCN(C3C4CC5CC(C4)CC3C5)CC2)cc(-c2ccc(Cl)cc2)n1-c1ccc(Cl)cc1 (stereo not given) | 125 (≈ 234 µM) | 125 (≈ 234 µM) | 64 (≈ 120 µM) |  |  |  |  |
| NNC(=O)c1ccncc1 [ISONIAZID] | 10 (≈ 72.9 µM) | 25 (≈ 182 µM) |  |  |  |  |  |
| Cc1cc(CN2CCN(C3C[C@@H]4CC[C@H]3C4)CC2)c(C)n1-c1ccc(Cl)cc1 (mixture of isomers) | 3.9 | 31 | 32 |  |  |  |  |
| Cc1cc(CN2CCN(C3C4CC5CC(C4)CC3C5)CC2)c(C)n1-c1ccccc1F (stereo not given) | 7.8 (≈ 18.5 µM) | 16 (≈ 38 µM) | 1.3 (≈ 3.08 µM) |  |  |  |  |
| Cc1cc(/C=N\OCc2ccccc2)c(C)n1-c1ccc(Cl)cc1 | > 125 | > 125 | > 64 |  |  |  |  |
| Cc1cc(CNOCc2ccccc2)c(C)n1-c1ccc(Cl)cc1 | 125 (≈ 367 µM) |  | > 64 | inactive | inactive |  |  |
| Cc1cc(CNCc2ccc(F)cc2)c(C)n1-c1ccc(Cl)cc1 |  | 16 (≈ 46.7 µM) | 0.5 (≈ 1.46 µM) |  |  | inactive | inactive |
| Cc1cc(CNCc2ccccc2)c(C)n1-c1ccc(Cl)cc1 | 1 (≈ 3.08 µM) | 3.9 (≈ 12 µM) | 0.5 (≈ 1.54 µM) |  |  |  |  |
